Screening results (PubChem)
FXN GAA850 act – increases GAA850 frataxin promoter reporter activity | HEK293 lucGAA850 FXN promoter luciferase reporter, 24 h; percent of 10 µM SAHA response | activation, % at 6 µM | actives 0.56% (n = 360,000);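 active means activation above the average of all compounds screened plus 3 SD, cutoff fixed separately per campaign, cut at about 7.5% in these data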;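 further: 0% = DMSO wells and 100% = 10 µM SAHA wells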
SR-BI HDL uptake – blocks mouse SR-BI lipid uptake from DiI-HDL. actives 0.96% (n = 320,000). Q61009. inhibition, % at 12.5 µM. AID 488896. ldlA[mSR-BI] CHO cells, DiI-HDL uptake fluorescence, 3 h;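 active means mean replicate inhibition of at least 70% and a set share of replicates each scoring 70 or more; inconclusive means meets just one of the two criteria; inactive means fails both criteria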;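 further: 0% = median of neutral control wells and 100% = median of positive control wells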
SR-BI uptake up – enhances SR-BI lipid uptake from DiI-HDL | CHO ldlA[mSR-BI] cells, DiI-HDL uptake fluorescence, 3 h; 100 = double the neutral-control signal | activation, % at 12.5 µM | actives 0.096% (n = 320,000) | AID 504775;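 active means mean replicate activation of at least 60% and every replicate at or above 60%; inconclusive means mean or all-replicate condition met, but not both; inactive means mean below 60% and not all replicates reaching 60%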;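 further: 0% = median plate neutral-control signal and 100% = twice that signal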
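Assay system: CHO ldlA[mSR-BI] cells, LDL receptor-null, SR-BI overexpressing; medium: Ham's F12 with 0.5% BSA, HEPES 25 mM, pH 7.4; also added: DiI-HDL 10 µg/mL; timing: 3 h uptake period with compound, 37 °C; signal: DiI fluorescence, bottom read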
GASC-1 inh – human JMJD2C demethylase inhibition; inhibition, % at 2.35 µM; actives 0.069% (n = 330,000); Q9H3R0; AID 2099; GST-JMJD2C(1-420) H3K9me3 demethylation, DELFIA europium;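 active means more than half of a compound's replicate wells show inhibition beyond 50%, single wells judged on their own value; inconclusive means some, but no more than half, of replicates pass 50% inhibition; inactive means no replicate passes 50% inhibition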;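 further: signal counts dimethyl H3K9 product captured on neutravidin plate; 0% = median of DMSO wells and 100% = 0.3 times that DMSO median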
Target sequence (Q9H3R0 1-420 limits assumed): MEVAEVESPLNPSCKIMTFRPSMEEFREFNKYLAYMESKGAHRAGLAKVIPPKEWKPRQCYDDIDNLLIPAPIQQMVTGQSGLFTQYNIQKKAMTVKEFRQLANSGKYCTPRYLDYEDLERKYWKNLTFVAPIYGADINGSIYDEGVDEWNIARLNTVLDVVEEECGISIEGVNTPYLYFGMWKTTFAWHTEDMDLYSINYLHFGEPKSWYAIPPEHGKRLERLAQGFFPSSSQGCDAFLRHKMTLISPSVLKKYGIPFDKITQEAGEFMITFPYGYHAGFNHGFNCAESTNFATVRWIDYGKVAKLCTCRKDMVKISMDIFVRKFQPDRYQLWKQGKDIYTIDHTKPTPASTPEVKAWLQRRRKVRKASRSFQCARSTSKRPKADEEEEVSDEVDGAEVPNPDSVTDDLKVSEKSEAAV
AHR act – activators of human aryl hydrocarbon receptor | actives 2.5% (n = 320,000) | P35869 | AID 2796 | activation, % at 5 µM | AHR-responsive luciferase reporter cells, luminescence; in the data active means activation above about 47%;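 further: 0% = vehicle wells and 100% = reference agonist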
Numbers without * were called inactive; ? = inconclusive; . = no result shown. The list is not random: actives were taken first. Their share in the collection is about 3.7%.

SMILES	FXN GAA850 act	SR-BI HDL uptake	SR-BI uptake up	GASC-1 inh	AHR act
Cn1c(NC(=O)c2cccc(Cn3cc(Cl)cn3)c2)nc2ccccc21	5	51	-51	-5	3
N#CC(C#N)=C/C(C#N)=C(/N)N1CCN(c2ccc(Cl)cc2)CC1	3	31	-31	4	-12
Cc1csc(NC(=O)c2ccc3c(=O)n4c(nc3c2)CCCCC4)n1	4	31	-31	12	20
COc1cc(NC(=O)c2cccnc2)c(Cl)cc1NC(=O)c1ccccc1	1	55	-55	-2	75*
Clc1cccc(Nc2nc(-c3cccnc3)cs2)c1	6	67	-67	5	55*
COc1ccc(NS(=O)(=O)c2cccc(C(=O)NN=Cc3ccc(O)c(OC)c3)c2)cc1	2	21	-21	-1	1
C=CCn1c(O)c(N=NC(=O)CNC(=O)Cc2ccccc2)c2ccccc21	1	7	-7	10	53*
O=C1NC(c2ccc3ccccc3c2)Nc2ccccc21 (stereo not drawn)	-2	.	.	.	.
COc1cccc(/C=N/N2CCN(C3c4ccccc4-c4ccccc43)CC2)c1O	3	72*	-72	-11	1
COc1cc(C(=O)CSc2nccn2C)cc(OC)c1OC	0	6	-6	-1	47*
COc1ccc(C)cc1NC(=S)N1CCN(S(C)(=O)=O)CC1	-1	4	-4	-9	-1
CCOC(=O)c1[nH]c2ccccc2c1NC(=S)Nc1ccccc1C	3	55	-52	11	59*
CCOc1ccc(C(=O)c2ccc(OCC)c(N)c2)cc1N	4	11	-11	3	60*
COc1cc(NC(=O)c2cc3cccc(OC)c3o2)cc(C(=O)Nc2cccc(C(F)(F)F)c2)c1	-7	60	-60	7	73*
Cc1cccc2c1-c1sc(C(=O)Nc3cccnc3)cc1CO2	2	33	-33	-11	15
Cn1nc([N+](=O)[O-])c(C(C#N)c2nc3ccccc3n2C)c(Cl)c1=O (stereo not drawn)	-2	-5	5	-36	74*
O=C(N/C(=C/C=C/c1ccccc1)C(=O)N1CCOCC1)c1ccccc1Cl	2	-3	3	0	67*
CCOC(=O)c1ccc(NC(=O)c2ccc(C)c(S(=O)(=O)N3CCOCC3)c2)cc1	-10	87*	-87	-6	-3
CCOc1ccc(CCNC(=O)c2ccc(Cl)c(S(=O)(=O)N3CCOCC3)c2)cc1OCC	-3	73*	-73	3	1
CCOC(=O)c1sc2nc(C3CC3)cc(-c3ccc(F)cc3)c2c1N	1	77*	-77	54	-2
CC(=O)C1=C(O)C(=O)N(c2ccc(Br)cc2)C1c1ccc(Br)cc1 (stereo not drawn)	-1	9	-9	71	49*
Cc1cccc2cc3c(N)c(C(=O)N4CCc5ccccc54)sc3nc12	-3	0	0	-11	7
CC(C)(C)c1ccc(CC(=O)N2CCC2(C)C(=O)NS(=O)(=O)c2ccc(C#N)cc2)cc1 (stereo not drawn)	2	.	.	.	.
Cc1cc(C)c2nc(NNC(=O)c3ccc(S(=O)(=O)N4CCCCC4)cc3)sc2c1	0	76*	-76	6	31
Oc1c(Cl)cc(Cl)cc1/C=N/Nc1ncc(Br)cn1	2	130*	-130	-21	12
SMILES	FXN GAA850 act	SR-BI HDL uptake	SR-BI uptake up	GASC-1 inh	AHR act
COc1ccccc1NC(=O)c1ccc(NC(=O)COC(=O)c2cncc(Br)c2)cc1	0	42	-42	0	50*
COCCCNc1nc2cc(OC)c(OC)cc2c2nc(-c3ccccc3)nn12	-3	86*	-86	9	9
Cc1csc(=Nc2ccccc2)n1C	3	-16	16	-28	-8
CCN1C[C@@H]2[C@@H]3C(=O)N(C)C(=O)[C@@H]3[C@](CC)(C1=O)N2C(=O)c1ccc(F)cc1	0	-30	30	.	.
Cc1cc(C)nc(/N=C(\N)N2CCc3ccccc32)n1	6	5	-5	-5	54*
Cc1c(C(=O)NCc2ccccn2)oc2ccccc12	5	6	-6	-1	59*
CCOC(=O)c1c(NC(=O)c2ccn(CC)n2)sc2c1CCCC2	3	72*	-72	-4	16
CCOc1ccccc1NC(=O)C1C2CCC3C(CCC21)C3(Cl)Cl (stereo not drawn)	0	73*	-73	2	18
O=C(Nc1ccc2cn[nH]c2c1)c1ccccc1F	4	-1	1	5	105*
COc1cc(-c2cc(C(=O)Nc3cccc(C(C)=O)c3)c3ccccc3n2)cc(OC)c1OC	-8	85*	-85	-12	8
CCOC(=O)C(=O)Nc1ccc(OC)c(Cl)c1	0	10	-10	-18	21
COc1ccc(CN2C[C@@H](CO)O[C@@H](n3cnc4c(N(C)C)ncnc43)C2)cc1	1	.	.	.	.
Cc1ccsc1-c1cc2nc(NCCCN(C)C)n(C)c(=O)c2s1	4	.	.	.	.
Cc1cc(N2CCN(c3ccccc3)CC2)nc(-c2ccccc2O)n1	2	39	-39	3	78*
CCCCOc1ccc(C(=O)N2CCN(CC(=O)Nc3ccc(C)cc3)CC2)cc1OC	1	78*	-78	-3	3
CCOc1cc(/C=N/NC(=O)Cc2ccc(C(F)(F)F)cc2[N+](=O)[O-])ccc1O	-4	-34	34	-15	9
O=C(NNC(=O)c1ccccc1-n1cccc1)c1ccc(Cl)c(Cl)c1	-1	11	-11	5	11
COc1cc(C(=O)Nc2c(C(=O)O)[nH]c3ccc(Br)cc23)cc(OC)c1OC	2	.	.	10	15
O=S1(=O)N=C(Nc2nc3c(s2)CCCC3)c2ccccc21	6	-13	13	.	57*
CC(C)(C)c1cc(C(=O)N/N=C/c2ccncc2)n[nH]1	0	-18	18	6	23
COc1ccc(-c2nc3ccccn3c2C=O)cc1	4	-8	8	7	55*
COc1ccccc1C(=O)Nc1ccc(C)cc1C(=O)c1ccccc1	-1	9	-9	6	52*
COc1ccnc2c1c(=O)n(Cc1ccc(Cl)cc1)c(=O)n2C	1	0	0	14	3
O=C(NCc1ccc(C(=O)O)cc1)OCc1ccccc1	2	-1	1	51	1
COc1ccc(NC(=S)N(CCc2c(C)[nH]c3ccc(C)cc23)Cc2cccs2)cc1	-1	8	-8	4	64*
NCCCn1c(C(=O)c2cc(Cl)c(N)c(Cl)c2)c2ccc([N+](=O)[O-])cc2[n+]1[O-]	-2	-1	1	-2	115*
CCn1c(C2CCN(S(=O)(=O)c3ccc(OC)cc3)CC2)n[nH]c1=S	2	13	-13	-1	-3
